The results in this text go back to ChEMBL document CHEMBL1145325, “p38 MAP kinase inhibitors. Part 3: SAR on 3,4-dihydropyrimido[4,5-d]pyrimidin-2-ones and 3,4-dihydropyrido[4,3-d]pyrimidin-2-ones” (Bioorg Med Chem Lett, 2006).

Data set [1] deals with THP-1. The experiment in a line: Inhibition of LPS-stimulated TNFalpha release in human THP1 cells. Format: functional, cell-based. A digest of the protocol: (§1)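 THP-1 cells at 2.5 · 10⁶/mL suspended in a PBS-based medium. Compound added in DMSO, then LPS. Incubated 4 h at 37 °C under CO₂. TNF-α in the supernatant measured by sandwich ELISA, with anti-human TNF-α as the capture antibody.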

Data set [2] addresses Voltage-gated inwardly rectifying potassium channel KCNH2 (Homo sapiens, UniProt Q12809). The data set is described as follows: Binding affinity to iKr potassium channel.
For data set [3], the target named is Mitogen-activated protein kinase 14 (Homo sapiens, UniProt Q16539). The data set is described as follows: Inhibition of p38alpha.
Mitogen-activated protein kinase 14, sequence (Q16539 whole entry): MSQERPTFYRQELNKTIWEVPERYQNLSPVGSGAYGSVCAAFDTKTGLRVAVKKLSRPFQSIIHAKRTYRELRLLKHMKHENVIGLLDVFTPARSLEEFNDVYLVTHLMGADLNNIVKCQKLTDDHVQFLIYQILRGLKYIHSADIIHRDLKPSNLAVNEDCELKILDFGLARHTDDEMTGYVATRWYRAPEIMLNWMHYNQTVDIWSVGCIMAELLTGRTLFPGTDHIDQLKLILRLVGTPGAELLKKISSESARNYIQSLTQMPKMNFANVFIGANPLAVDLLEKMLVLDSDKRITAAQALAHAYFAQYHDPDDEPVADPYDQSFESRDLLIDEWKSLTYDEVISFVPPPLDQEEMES
Data set [4] has as its target Voltage-gated L-type calcium channel (Homo sapiens, UniProt Q13936+Q13698+Q01668+O60840). The data set is described as follows: Binding affinity to DLZ binding site of calcium channel. Format: protein assay.
Data set [5] is filed under the species Homo sapiens. The data set is described as follows: Inhibition of LPS-stimulated TNFalpha release in human whole blood. Type of data set: functional, organism-based.
For data set [6], the species on record is Homo sapiens. The data set is described as follows: Inhibition of LPS-stimulated TNFalpha release in human whole blood upto 15 uM. Format: functional, organism-based.
The nature of data set [7]: Oral bioavailability in rat. Format: ADME, organism-based. As to conditions: in vivo; call rule not given here.
Data set [8] can be described thus: Half life in rat. Type of data set: ADME, organism-based. Conditions: in vivo.
Data set [9] relates to THP-1. The experiment in a line: Inhibition of LPS-stimulated TNFalpha release in human THP1 cells upto 15 uM. Format: functional, cell-based. A digest of the protocol: as §1

Voltage-gated inwardly rectifying potassium channel KCNH2, sequence (Q12809 whole entry): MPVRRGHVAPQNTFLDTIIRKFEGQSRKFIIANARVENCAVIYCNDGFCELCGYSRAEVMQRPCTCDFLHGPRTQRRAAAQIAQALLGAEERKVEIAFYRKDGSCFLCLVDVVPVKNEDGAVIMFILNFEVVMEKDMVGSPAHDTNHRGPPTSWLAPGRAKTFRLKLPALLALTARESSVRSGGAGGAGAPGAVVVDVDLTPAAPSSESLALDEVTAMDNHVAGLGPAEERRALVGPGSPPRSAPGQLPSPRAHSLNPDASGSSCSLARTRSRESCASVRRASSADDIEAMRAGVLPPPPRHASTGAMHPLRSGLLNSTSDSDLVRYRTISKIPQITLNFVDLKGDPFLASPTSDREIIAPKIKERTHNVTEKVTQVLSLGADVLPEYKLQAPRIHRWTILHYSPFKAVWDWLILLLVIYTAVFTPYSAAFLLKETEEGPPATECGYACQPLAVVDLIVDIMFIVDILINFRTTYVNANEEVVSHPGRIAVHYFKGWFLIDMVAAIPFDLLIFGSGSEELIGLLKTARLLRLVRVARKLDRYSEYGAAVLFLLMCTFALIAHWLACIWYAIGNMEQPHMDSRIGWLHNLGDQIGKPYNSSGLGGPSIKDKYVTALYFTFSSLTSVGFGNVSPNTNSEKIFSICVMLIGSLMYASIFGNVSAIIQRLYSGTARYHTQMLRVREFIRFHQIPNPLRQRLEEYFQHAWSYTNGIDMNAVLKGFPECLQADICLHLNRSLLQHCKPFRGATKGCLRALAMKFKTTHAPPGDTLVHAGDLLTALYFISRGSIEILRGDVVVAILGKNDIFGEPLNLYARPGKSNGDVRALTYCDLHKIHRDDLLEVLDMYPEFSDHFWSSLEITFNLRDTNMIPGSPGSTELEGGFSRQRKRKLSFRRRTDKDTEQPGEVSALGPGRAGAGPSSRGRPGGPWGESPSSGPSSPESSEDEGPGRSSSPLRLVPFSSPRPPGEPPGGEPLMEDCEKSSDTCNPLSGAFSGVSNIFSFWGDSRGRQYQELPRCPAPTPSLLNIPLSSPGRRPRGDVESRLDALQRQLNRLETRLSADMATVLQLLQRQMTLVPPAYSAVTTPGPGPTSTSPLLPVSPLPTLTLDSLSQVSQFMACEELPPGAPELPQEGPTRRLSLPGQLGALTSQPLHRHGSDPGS

The IC50 is the concentration that gives 50% inhibition. Higher therefore signals lower potency. Turning to `CC1(C)CC(Nc2nc(-c3ccccc3Cl)c3c(n2)N(c2c(Cl)cccc2Cl)C(=O)NC3)CC(C)(C)N1`, the concentration for half-maximal inhibition (IC50) in the data set with THP-1 [1] turned out to be 2.6 nM; in data set [3], 0.7 nM; in the data set filed under Homo sapiens [5], 38 nM. Further, the values for the Activity in data set [2] and in data set [4] were 4.5 µM and 1.2 µM, respectively.

Take `O=C1NCc2c(-c3ccccc3Cl)cc(O)cc2N1c1c(Cl)cccc1Cl`: in data set [3], the IC50 worked out at 2 nM.

As for `C[C@@H]1CN(c2nc(-c3ccc(Cl)cc3Cl)c3c(n2)N(c2c(Cl)cccc2Cl)C(=O)NC3)C[C@H](C)O1`, the half-inhibitory concentration (IC50) with THP-1 [1] was 500 nM; in the data set listed under Homo sapiens [6] it was “Not Active”; in data set [3], 2 nM. Also, the Activity in [2] was 5 µM; in [4] it was 6 µM.

Consider `CN(C)CCOc1nc(-c2ccccc2Cl)c2c(n1)N(c1c(Cl)cccc1Cl)C(=O)NC2`, for which the IC50 with THP-1 [1] is 21 nM; in [3], 4.2 nM; in the data set listed under Homo sapiens [5] it was 250 nM. Besides, the Activity in data set [2] is 10 µM; in data set [4], 8.8 µM.

For the compound `CN(C)CCN1CCN(c2nc(-c3ccccc3Cl)c3c(n2)N(c2c(Cl)cccc2Cl)C(=O)NC3)CC1`, the half-inhibitory concentration (IC50) in the data set with THP-1 [1] stood at 2.3 nM; in data set [3], 0.5 nM; in the data set filed under Homo sapiens [5], 100 nM. Moreover, the Activity was found to be 3.8 µM in data set [2] and 1.7 µM in [4].

Regarding `O=C1NCc2c(-c3ccccc3Cl)nc(NC3CN4CCC3CC4)nc2N1c1c(Cl)cccc1Cl` (stereo not drawn), the IC50 in the data set with THP-1 [1] came out at 34 nM; in [3], 1.2 nM; in the data set listed under Homo sapiens [5] it was 360 nM. For the same compound, the Activity amounted to 5.8 µM in data set [2] and 1.3 µM in data set [4].

On to `CC(C)N1CCC(c2cc(-c3ccc(F)cc3F)c3c(c2)N(c2c(Cl)cccc2Cl)C(=O)NC3)CC1`, for which the concentration for half-maximal inhibition (IC50) in data set [3] was 0.2 nM; in the data set listed under Homo sapiens [5], 20 nM.

What is called bioavailability is dose-corrected exposure relative to a reference, in per cent. A word on the half-life: it is the time in which the quantity being followed falls by half. Take `CC(C)N1CCC(c2cc3c(c(-c4ccccc4Cl)n2)CNC(=O)N3c2c(Cl)cccc2Cl)CC1`: the bioavailability in data set [7] worked out at 18%. This compound also had a half-life in data set [8] of 2.1 h.

Turning to `CSc1nc(-c2ccccc2Cl)c2c(n1)N(c1c(Cl)cccc1Cl)C(=O)NC2`, the IC50 with THP-1 [1] is 700 nM; in the data set filed under Homo sapiens [6], “Not Active”; in data set [3], 10 nM. The Activity in data set [4] came out at 6 µM.

On to `CN1C2CCC1CC(Nc1nc(-c3ccccc3Cl)c3c(n1)N(c1c(Cl)cccc1Cl)C(=O)NC3)C2` (stereo not drawn), for which the 50% inhibitory concentration (IC50) turned out to be 2.6 nM in the data set with THP-1 [1], 0.5 nM in [3] and 17 nM in the data set listed under Homo sapiens [5]. Besides, the Activity in [2] is 8.9 µM; in data set [4], 2.2 µM.

Take `Nc1nc(-c2ccccc2Cl)c2c(n1)N(c1c(Cl)cccc1Cl)C(=O)NC2`: the IC50 with THP-1 [1] was 81 nM; in data set [3], 5.3 nM; in the data set filed under Homo sapiens [5], 2000 nM. Besides, the bioavailability in data set [7] amounted to 100%. Also, the Activity in data set [4] is 9.2 µM. In addition, in [8], the half-life is 1.1 h.

Turning to `CS(=O)(=O)c1nc(-c2ccccc2Cl)c2c(n1)N(c1c(Cl)cccc1Cl)C(=O)NC2`, the IC50 with THP-1 [1] was 500 nM; in the data set filed under Homo sapiens [6], “Not Active”; in data set [3] it was 4.2 nM. Further, the Activity was 9 µM in [2] and over 10 µM in [4].

For the compound `CN(C)CCN1CCN(c2nc(-c3ccc(Cl)cc3Cl)c3c(n2)N(c2c(Cl)cccc2Cl)C(=O)NC3)CC1`, the results for the IC50 (with THP-1 [1]; in data set [3]; in the data set listed under Homo sapiens [5]) were 22 nM, 1 nM and 42 nM, respectively. The bioavailability in data set [7] was 3%. Moreover, in [4], the Activity is 0.22 µM.

As to `CN(C)CCNc1nc(-c2ccc(Cl)cc2Cl)c2c(n1)N(c1c(Cl)cccc1Cl)C(=O)NC2`, the concentration for half-maximal inhibition (IC50) in the data set on THP-1 [1] was 20 nM; in [3], 5.6 nM; in the data set filed under Homo sapiens [5] it was 32 nM. For the same compound, the Activity was 0.5 µM in data set [2] and 1 µM in data set [4].

Turning to `COCCNc1nc(-c2ccc(Cl)cc2Cl)c2c(n1)N(c1c(Cl)cccc1Cl)C(=O)NC2`, the IC50 in the data set on THP-1 [1] came out at 97 nM; in data set [3] it was 2 nM; in the data set listed under Homo sapiens [5], 270 nM. For the same compound, the values for the Activity in [2] and in data set [4] were 3 µM and over 10 µM, respectively.

Turning to `O=C1NCc2c(-c3ccccc3Cl)nc(O)nc2N1c1c(Cl)cccc1Cl`, the figures for the half-maximal inhibitory concentration (IC50) (in the data set on THP-1 [1]; in the data set listed under Homo sapiens [6]; in data set [3]) were 170 nM, “Not Active” and 4 nM, respectively. Also, the Activity in [2] was 4.6 µM; in data set [4] it was 7 µM.

In the case of `CC(C)Nc1nc(-c2ccccc2Cl)c2c(n1)N(c1c(Cl)cccc1Cl)C(=O)NC2`, the IC50 in the data set on THP-1 [1] is 38 nM; in the data set listed under Homo sapiens [6] it was “Not Active”; in data set [3], 1.1 nM. In addition, the Activity was found to be 4.5 µM in data set [2] and 10 µM in [4].

Consider `O=C1NCc2c(-c3ccccc3Cl)nc(N3CCc4[nH]ncc4C3)nc2N1c1c(Cl)cccc1Cl`, for which the IC50 with THP-1 [1] amounted to 28 nM; in [3] it was 1.9 nM; in the data set listed under Homo sapiens [5], 500 nM. Moreover, the results for the Activity in [2] and in data set [4] were 10 µM and over 30 µM, respectively.

Take `CC(C)(C)CNc1nc(-c2ccccc2Cl)c2c(n1)N(c1c(Cl)cccc1Cl)C(=O)NC2`: the figures for the IC50 (with THP-1 [1]; in data set [3]; in the data set listed under Homo sapiens [5]) were 21 nM, 0.8 nM and 1000 nM, respectively. The Activity is 10 µM in [2] and over 30 µM in data set [4].

In the case of `O=C1NCc2c(-c3ccccc3Cl)nc(NN3CCOCC3)nc2N1c1c(Cl)cccc1Cl`, the half-maximal inhibitory concentration (IC50) with THP-1 [1] came out at 99 nM; in [3], 4 nM; in the data set listed under Homo sapiens [5] it was 1000 nM. For the same compound, the Activity in [2] amounted to 6.9 µM; in data set [4], 7 µM.

In the data set listed under Homo sapiens [5], `O=C1NCc2c(-c3ccc(F)cc3F)cc(C3CCNCC3)cc2N1c1c(Cl)cccc1Cl` returned a 50% inhibitory concentration (IC50) of 10 nM.

In the case of `CC(C)N1CCC(Nc2nc(-c3ccccc3Cl)c3c(n2)N(c2c(Cl)cccc2Cl)C(=O)NC3)CC1`, the IC50 worked out at 1 nM in the data set with THP-1 [1], 0.6 nM in [3] and 15 nM in the data set listed under Homo sapiens [5]. The Activity in data set [2] was 6.4 µM; in [4] it was 3.3 µM. The compound also came in with a bioavailability in data set [7] of 24%. The compound further gave a half-life in data set [8] of 2 h.

Regarding `O=C1NCc2c(-c3ccccc3Cl)nc(N3CCOCC3)nc2N1c1c(Cl)cccc1Cl`, the concentration for half-maximal inhibition (IC50) with THP-1 [1] is 500 nM; in the data set listed under Homo sapiens [6], “Not Active”; in [3], 2 nM. The Activity in data set [4] turned out to be 6 µM.

As to `CC(C)N1CCN(c2nc(-c3ccc(Cl)cc3Cl)c3c(n2)N(c2c(Cl)cccc2Cl)C(=O)NC3)CC1`, the concentration for half-maximal inhibition (IC50) in the data set on THP-1 [1] is 330 nM; in [3] it was 20 nM; in the data set filed under Homo sapiens [5] it was 1940 nM. The Activity came out at 0.2 µM in data set [2] and 0.7 µM in data set [4].

Compound `Nc1cc(-c2ccccc2Cl)c2c(c1)N(c1c(Cl)cccc1Cl)C(=O)NC2` had a half-maximal inhibitory concentration (IC50) in [3] of 6 nM.

Turning to `CNc1nc(-c2ccccc2Cl)c2c(n1)N(c1c(Cl)cccc1Cl)C(=O)NC2`, the half-maximal inhibitory concentration (IC50) stood at 22 nM in the data set on THP-1 [1], 2 nM in data set [3] and 850 nM in the data set filed under Homo sapiens [5]. The figures for the Activity in [2] and in data set [4] were 6.4 µM and 10 µM, respectively.

For `CN(C)c1nc(-c2ccccc2Cl)c2c(n1)N(c1c(Cl)cccc1Cl)C(=O)NC2`, the results for the IC50 entry (in the data set on THP-1 [9]; in the data set listed under Homo sapiens [6]; in data set [3]) were “Not Active”, “Not Active” and 3 nM, respectively. For the same compound, the Activity was 6 µM in [2] and over 10 µM in data set [4].
